# Assay outcomes: PubChem BioAssay, several laboratories
# HSF1 inhib: HSF1 inhibitors in luciferase reporter cells, primary screen, cell-based, NIH3T3, luminescence; NIH3T3-HGL HSE-luciferase, MG132-induced, luminescence 8 h; hits give low values; activity change, negative = inhibition, % at 7.5 µM (by protocol); 300,000 compounds, 0.77% hits; AID 2098, 2009;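 active means more than half of replicate wells show activity change below -50%, luminescence cut by over half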;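 further: luciferase reports HSF-1 transcriptional activity via heat shock element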
# Hsp70 activator: Hsp70 transcriptional activators, primary screen, cell-based, HeLa, Hsp70 promoter luciferase, luminescence, 10 µM. AID 1203, 2008. activation, % at 10 µM. HeLa Hsp70 promoter luciferase reporter; scaled: vehicle 0, proteasome-inhibitor control 100%. 200,000 compounds, 0.04% hits;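 active means activation above the mean across all tested compounds plus 3 SD, cutoff set per campaign, cut at about 5.5% in these data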
# STAT3 act: IL-6 driven STAT3 reporter potentiators, primary screen, U3A cells, luciferase, luminescence, MLSCN library | 190,000 compounds, 0.91% hits | IL-6 STAT3-luciferase reporter; 100% = signal with IL-6 EC80 alone | AID 871, 2007 | activation (% of control), % at 5.6 µM;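 active means activation above the screen-wide mean of compound activation plus 3 SD, cut at about 130% in these data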
#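 Detection: reporter luminescence signal / Assay system: STAT1-lacking human U3A cells, STAT3 luciferase reporter / Incubation: compound pre-incubation 1 h before IL-6, then 6 h stimulation at 37 °C / Control set: IL-6-only high control / Read-out: % activation relative to IL-6 control / Probe or stimulus: Interleukin-6, 33 ng/mL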
# PERK inh: block of dimerizer-induced PERK translation repression, primary screen, PERK inhibitor project, CHO PERK-DD cells, SEAP luminescence, HTS; Eukaryotic translation initiation factor 2-alpha kinase 3 (Homo sapiens), Q9NZJ5; CHO PERK-DD fusion, SEAP luminescence translation reporter; inhibition, % at 5.6 µM; 220,000 compounds, 0.17% hits;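 active means inhibition above the mean inhibition of all tested compounds plus 3 SD, set separately per screening campaign, cut at about 2.9% in these data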;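 further: PERK kinase domain activated by AP20187 dimerizer at 100 nM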
# Target sequence (Q9NZJ5 whole entry, looked up, the tested form may be a part): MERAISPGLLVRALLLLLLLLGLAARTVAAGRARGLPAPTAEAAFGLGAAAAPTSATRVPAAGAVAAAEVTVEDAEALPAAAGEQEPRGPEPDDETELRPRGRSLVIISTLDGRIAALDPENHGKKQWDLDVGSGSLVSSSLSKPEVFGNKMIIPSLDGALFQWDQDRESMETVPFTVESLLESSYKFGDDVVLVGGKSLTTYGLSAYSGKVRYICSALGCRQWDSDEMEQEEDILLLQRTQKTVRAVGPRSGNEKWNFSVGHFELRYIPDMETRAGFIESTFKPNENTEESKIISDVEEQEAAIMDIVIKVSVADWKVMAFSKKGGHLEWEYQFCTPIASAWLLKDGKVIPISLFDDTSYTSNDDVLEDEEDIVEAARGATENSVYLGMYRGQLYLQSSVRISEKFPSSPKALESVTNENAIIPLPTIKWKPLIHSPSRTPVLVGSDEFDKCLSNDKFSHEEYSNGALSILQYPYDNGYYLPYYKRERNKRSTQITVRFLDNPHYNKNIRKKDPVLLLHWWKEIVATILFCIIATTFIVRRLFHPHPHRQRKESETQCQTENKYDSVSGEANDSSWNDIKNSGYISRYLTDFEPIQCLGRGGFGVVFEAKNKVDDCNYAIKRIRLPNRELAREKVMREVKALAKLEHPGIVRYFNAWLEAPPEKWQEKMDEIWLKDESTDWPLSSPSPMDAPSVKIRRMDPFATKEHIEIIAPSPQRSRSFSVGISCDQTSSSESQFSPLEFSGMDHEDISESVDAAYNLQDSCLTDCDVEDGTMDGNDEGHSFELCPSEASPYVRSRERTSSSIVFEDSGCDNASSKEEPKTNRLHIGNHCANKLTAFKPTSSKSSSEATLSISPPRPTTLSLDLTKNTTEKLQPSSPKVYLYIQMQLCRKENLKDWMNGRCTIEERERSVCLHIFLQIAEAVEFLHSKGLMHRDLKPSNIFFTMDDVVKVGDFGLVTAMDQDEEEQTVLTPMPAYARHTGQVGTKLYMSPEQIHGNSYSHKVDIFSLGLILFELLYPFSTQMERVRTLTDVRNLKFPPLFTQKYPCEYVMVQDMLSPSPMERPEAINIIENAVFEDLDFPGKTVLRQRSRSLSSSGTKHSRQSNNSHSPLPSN
# PolyA inhibitor: polyadenylation inhibitors in yeast reporter cells, primary screen, luminescence, S. cerevisiae | S. cerevisiae SKY197-pL101 polyadenylation reporter, beta-gal luminescence; efflux-impaired pdr1/pdr3 knockout yeast; score 100 = 6 SD above DMSO | activity score, % at 12 µM | 300,000 compounds, 0.02% hits | AID 1875, 2009;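 active means lowest replicate activity score at least 50, where 100 means six control SD above control mean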;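 further: yeast exposed to compound for 9 h at 30 °C; higher score means more reporter readthrough which indicates perturbed polyadenylation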
# AHR act: AHR activators, primary screen, cell-based, luminescence, luciferase reporter, human; Aryl hydrocarbon receptor (Homo sapiens), P35869; 320,000 compounds, 2.5% hits; activation, % at 5 µM; AHR-responsive luciferase reporter cells; AID 2796, 2010; in the data active means activation above about 47%
# Numbers stand for hits; - = inactive; . = no result shown. Sampled rows, rich in hits. Any-hit rate of the full collection: about 3.6%.
SMILES,HSF1 inhib,Hsp70 activator,STAT3 act,PERK inh,PolyA inhibitor,AHR act
O=C1CN(C(=O)CSc2nc(-c3ccccc3)cs2)c2ccccc2N1,-,-,-,-,-,58
O=C(NC1CCCC1)C1CCN(c2nccs2)CC1,-,-,-,-,-,-
N#C/C(=C\c1c[nH]c2ccccc12)C(=O)NC1CCCC1,-,.,.,.,-,63.8
CC(C)(C)c1ccc(/C=N/Nc2cccc(C(=O)O)c2)cc1,-57.0,-,-,-,-,-
CCOc1ccccc1/C=C/c1onc(C)c1S(=O)(=O)N1CCC(C(=O)N(CC)CC)CC1,-60,.,.,.,-,-
Cc1ccc(-c2nnc(-c3ccccc3)c(N3CCOCC3)n2)cc1,-,-,-,-,-,-
COc1ccccc1OCC(O)Cn1c(=N)n(Cc2ccccc2)c2ccccc21 (stereo unspecified),-,-,-,-,-,-
Cc1cc(Nc2ccc(Br)cc2F)n2nc(C)nc2n1,-,-,-,-,-,55.8
O=C(N/N=C/c1ccc(N2CCOCC2)cc1)C1CC1,-,-,-,-,-,-
CCCc1ccc(C(=O)O/N=C(\N)c2ccccn2)cc1,-82.6,.,.,.,-,-
CCOC(=O)CNS(=O)(=O)c1ccc(S(=O)(=O)NC2CC2)cc1,-,.,.,.,-,-
Cn1nc(C(=O)Nc2ccc(Cl)cc2)cc1C(=O)Nc1ccc(Cl)cc1,-,.,.,.,-,72.0
CCCc1c(C(=O)NNc2ccccc2OC)cnn1-c1ccccc1,-,.,.,-,-,-
Cc1nnsc1SCCNC(=O)Nc1ccc(Cl)cc1,-,-,-,-,-,-
COc1ccc(Nc2nc(N)nc(CSCCO)n2)cc1,-,-,-,-,-,-
O=C(CN1CCN(Cc2ccccc2Cl)CC1)N/N=C/C=C/c1ccco1,-,.,.,-,-,-
CC(C#N)Sc1ncnc2sc(-c3ccccc3)cc12 (stereo unspecified),-,.,.,.,-,-
COc1ccc(N/C=C2/Sc3ccccc3NC2=O)cc1,-,-,-,-,-,55.0
COc1ccc(-c2ccc3oc(-c4ccsc4)c(-c4ccc(OC)cc4)c3c2)cc1,-,.,.,.,-,-
CN1CCN(NC(=O)CN2C(=O)/C(=C/c3c(Cl)cccc3Cl)SC2=S)CC1,-,-,135.2,-,-,-
C=CCNc1nnc(Cl)c2ccccc12,-,-,-,-,-,-
O=C(NCCC1=CCCCC1)c1c(O)nc2ccccn2c1=O,-,.,.,.,69,-
Brc1ccc(NC(c2ccccc2)c2ccncc2)cc1 (stereo unspecified),-,.,.,.,-,-
Cn1ncc(Br)c1C(=O)Nc1ccc(Cl)cn1,-,-,-,-,-,64.8
CCN(CC)CC(=O)n1c2c(c3ccccc31)CCCC2,-,-,-,-,-,-
SMILES,HSF1 inhib,Hsp70 activator,STAT3 act,PERK inh,PolyA inhibitor,AHR act
COc1ccc(Cl)cc1NC(=O)C/C(C)=N/NC(=O)c1ccc(O)cc1,-,.,.,.,-,.
Cc1ccc(Nc2nnc(SCc3cc(=O)n4ccsc4n3)s2)c(C)c1,-,-,-,-,-,48
COc1cccc(NC(=S)Nc2cc(C)cc(C)n2)c1,-,.,.,-,-,66
O=[N+]([O-])c1ccc(O)c(C=Nc2ccc3nc(-c4ccccc4)[nH]c3c2)c1,-,-,-,-,-,66.7
CSc1nc(O)c(C2OC(=O)c3ccccc32)c(=O)[nH]1 (stereo unspecified),-,-,-,2.9,-,-
CN1CCN(C(=O)c2cc([N+](=O)[O-])cc([N+](=O)[O-])c2)CC1,-64.1,.,.,.,-,-
CN(C)C1=NC[C@H](Cc2ccccc2)N1CC1CCCCCC1,.,.,.,.,.,-
COc1ccc(NC(=O)c2ccccc2Cl)cc1NC(=O)CN1CCOCC1,-,-,-,-,-,-
COc1ccccc1NC(=O)Cn1c(=O)c(N(C)C)c(N)n(C)c1=O,-71.2,-,-,-,-,-
